# Source: PubChem
# M5 PAM = potentiates acetylcholine response at human M5 receptor | CHO-K1 hM5, Fluo-8 calcium, ACh EC20 PAM; 0% = ACh EC20, 100% = ACh EC100 | activation, % at 3 µM | 360,000 compounds, 0.3% hits | AID 624038;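 active = activation above the run cutoff, the mean activation of all test compounds plus 3 SD, cut at about 18% in these data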
#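 System: CHO-K1 cell line with stable human muscarinic M5 receptor expression | Also added: EC20 acetylcholine as agonist stimulus | Compound: One concentration, 3 µM final (nominal) | Timing: Fluo-8 loading 80 min at 37 °C plus 30 min room temperature | Measured by: Fluo-8 calcium dye fluorescence, kinetic read | Read-out basis: % activation, ACh-normalized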
# CHRM5 agonist = agonists of human muscarinic M5 receptor (CHRM5); P08912; CHO-K1 hM5 cells, Fluo-8 calcium fluorescence; 0% DMSO wells, 100% maximal acetylcholine response; activation, % at 3 µM; 360,000 compounds, 0.19% hits; AID 624037;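 active = activation above the run's mean over test compounds plus 3 SD, cut at about 23% in these data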;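 also: signal is peak over basal fluorescence ratio across the kinetic read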
# CHRM4 PAM = CHRM4 positive allosteric modulation | P08173 | 360,000 compounds, 0.4% hits | activation, % at 3 µM | CHO-K1 hM4/Gqi5, Fluo-8 calcium fluorescence, ACh EC20; 0% = ACh EC20, 100% = maximal ACh;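 active = activation above its plate's cutoff, the mean activation of sample wells plus 3 SD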
# Target sequence (P08173 whole entry, looked up): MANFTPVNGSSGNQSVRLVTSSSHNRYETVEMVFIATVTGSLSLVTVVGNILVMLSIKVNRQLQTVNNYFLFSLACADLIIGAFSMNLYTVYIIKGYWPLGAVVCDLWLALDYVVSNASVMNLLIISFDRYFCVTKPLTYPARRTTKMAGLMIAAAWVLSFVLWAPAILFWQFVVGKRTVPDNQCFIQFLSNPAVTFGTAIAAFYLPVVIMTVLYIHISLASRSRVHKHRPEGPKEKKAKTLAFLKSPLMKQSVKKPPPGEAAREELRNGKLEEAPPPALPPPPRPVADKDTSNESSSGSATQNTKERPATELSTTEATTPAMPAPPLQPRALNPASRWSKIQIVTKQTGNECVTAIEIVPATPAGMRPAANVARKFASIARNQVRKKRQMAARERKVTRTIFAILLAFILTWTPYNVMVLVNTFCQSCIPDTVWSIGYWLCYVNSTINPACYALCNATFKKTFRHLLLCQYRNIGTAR
# M4 ag = CHRM4 agonism in calcium assay; CHO-K1 hM4/Gqi5, Fluo-8 calcium fluorescence; vehicle 0%, full acetylcholine response 100%; 360,000 compounds, 0.14% hits; AID 624127; activation, % at 3 µM; P08173;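 active = activation above the run mean over all test wells plus 3 SD, cut at about 32% in these data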;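 also: peak over basal fluorescence ratio per well then scaled between controls; 0% = DMSO wells and 100% = acetylcholine at EC100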
# M4 antag = antagonists of human muscarinic M4 receptor (CHRM4); P08173; CHO-hM4 cells, ACh EC80, Fluo-8 calcium fluorescence; inhibition, % at 3 µM; 360,000 compounds, 0.73% hits;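 active = inhibition above its plate's cutoff, the mean inhibition of sample wells plus 3 SD, cut at about 27% in these data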;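 also: 0% = acetylcholine EC80 with DMSO and 100% = DMSO without agonist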
# CHRM5 antagonist = antagonists of human muscarinic M5 receptor (CHRM5); P08912; inhibition, % at 3 µM; AID 624040; CHO-hM5 cells, Fluo-8 calcium fluorescence, ACh EC80; 360,000 compounds, 0.59% hits;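 active = inhibition above a per-plate cutoff, the mean of that plate's test compounds plus 3 SD, cut at about 27% in these data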;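 also: 0% = acetylcholine EC80 with DMSO and 100% = DMSO without agonist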
# Numbers without * were called inactive. Shown are actives, neighbours in structure and some others; about 1.9% of the full set was active somewhere.
SMILES,M5 PAM,CHRM5 agonist,CHRM4 PAM,M4 ag,M4 antag,CHRM5 antagonist
c1cnc2c(C3NCCc4c3[nH]c3ccccc43)cccc2c1 (stereo unspecified),-8,2,-14,3,38*,8
Cc1ccc(NC(=O)NNC(=O)COc2ccc([N+](=O)[O-])cc2)cc1C,1,-3,0,1,-4,-13
CC(=O)c1cc2cccc(OC3(C)CCN(Cc4ccc5ccccc5c4)C3)c2o1 (stereo unspecified),-3,-1,-6,3,13,2
Nc1nnc(SCC(=O)NC2CCCCCC2)s1,2,2,24*,0,-12,-10
CC(C)c1ccc(C2NC(=S)NC3=C2C(=O)CCC3)cc1 (stereo unspecified),-17,-8,-31,0,27*,10
S=C(c1ccc(-c2ccc(Cl)cc2Cl)o1)N1CCCCC1,6,-6,-8,-1,5,-10
COC(=O)Cc1[nH]c(=S)[nH]c1C(=O)OC,7,-1,33*,2,-4,5
CCNC(=O)CN(C1CCCCC1)S(C)(=O)=O,12,1,22*,3,-4,-12
CC(C)CCNC(=O)c1cc2c(=O)[nH]c3ccccc3c2s1,12,-2,26*,9,19,18
CN(C)CCOC1c2ccccc2CSc2ccccc21 (stereo unspecified),-28,-19,-16,1,98*,99*
CC(=O)NC(=O)NC1OC(=O)C(Cl)=C1Cl (stereo unspecified),0,-3,17*,1,-15,1
CCCCn1nnnc1C(c1cc2ccccc2o1)N1CCN(C(=O)OCC)CC1 (stereo unspecified),-4,3,5,3,-4,2
CCn1c(SCC(=O)c2cc(OC)ccc2OC)nnc1C(C)C,7,-7,19*,1,-12,-9
c1ccc(-c2nnc(-c3ccccc3)nn2)cc1,6,5,0,0,-11,-4
Cc1onc(-c2c(Cl)cccc2Cl)c1C(=O)N1CCc2ccccc21,-18,-12,-32,-1,38*,13
COc1ccccc1C=NN=Cc1ccccc1OC,-4,0,1,0,-1,14
COc1cc(/C=C(/C#N)c2ccc(F)cc2)ccc1Oc1ccc([N+](=O)[O-])cn1,-21,-4,-12,8,15,35*
O=C1CCC([N+](=O)[O-])C(c2ccc(-c3ccccc3)cc2)N1 (stereo unspecified),10,2,-2,2,-14,-13
COc1ccc(C2c3c(ncn(CCCO)c3=N)Oc3ccc4ccccc4c32)cc1OC (stereo unspecified),7,-2,11*,1,1,-4
COc1cc2c(c(OC)c1OC)CC(=O)N(C)CC2,-9,-7,-31,1,33*,-3
Cc1ccc(NC(=O)c2cncc(Br)c2)c([N+](=O)[O-])c1,-2,0,23*,1,-9,-1
CSC1=NSC2=NC(=O)/C(=C/c3coc4ccc(O)cc4c3=O)C(=N)N12,-5,53*,-8,26,20,28*
O=C(NC1CCCC1)C1C(c2ccc(C(F)(F)F)cc2)=Nc2ccccc2N1C(=O)c1ccccc1 (stereo unspecified),-2,-2,-2,0,-10,-10
COCc1cc(=O)[nH]c(Cc2c(Cl)cccc2Cl)n1,1,-5,0,0,-1,8
CC(C)(C)n1nnnc1C(c1cccs1)N1CCN(Cc2ccccc2)CC1 (stereo unspecified),-3,-6,-2,0,5,6
SMILES,M5 PAM,CHRM5 agonist,CHRM4 PAM,M4 ag,M4 antag,CHRM5 antagonist
CCC(C)(C(=O)NC1CCCCC1)N(C(=O)CC1NC(=O)NC1=O)c1c(C)n(C)n(-c2ccccc2)c1=O (stereo unspecified),3,-2,7,2,-1,1
CCCCNC(=O)NC1(C(F)(F)F)Oc2ccccc2O1,2,-7,2,0,-6,-7
Cc1cccc(S(=O)Cc2ccc(C(=O)N3CCN(C(=O)c4ccco4)CC3)o2)c1 (stereo unspecified),22*,3,1,4,-17,-8
CN1CCCC(C)(C(=O)Nc2ccc(-n3cccc3)cc2)C1 (stereo unspecified),5,-2,8,1,-19,-6
CCCCCCCC1CC(=O)C=C(C)C1C(=O)OCC (stereo unspecified),-4,-4,12*,-1,-1,14
CC(C)NC(=O)c1onc(CSc2nc3ccccc3[nH]2)c1C(=O)NC(C)C,-4,1,7,1,-11,12
CCc1nc2ccc(C(=O)N(CC)CCN(C)C)cn2c1N(C)CCCc1ccccc1,-11,-2,-15,1,27*,4
O=Cc1c(-c2ccccc2)cc2oc3ccccc3cc1-2,-1,-1,-7,1,2,2
O=C(COC(=O)C1(c2ccccc2F)CCCC1)N1CCNC1=O,3,-3,0,2,1,-1
CS(=O)(=O)c1ccc(Nc2nc(C(N)c3ccccc3Cl)cs2)cc1 (stereo unspecified),1,4,0,3,7,2
Oc1ccccc1CNc1ccc(Br)cn1,-20,1,-17,1,33*,22
O=C(NC(c1ccccc1)C(Cl)Cl)c1ccccc1 (stereo unspecified),5,0,-7,1,-3,-3
COc1ccc(C)cc1Nc1n[n+](-c2ccccc2)c(-c2cc(OC)c(OC)cc2Br)s1,-3,-8,10,1,-14,22
CCCCOC(=O)C1CN(c2ccccc2)N=C1C(C)=O (stereo unspecified),-11,-9,-1,1,-18,10
c1ccc(Cn2nnc3c(N4CCCC4)ncnc32)cc1,6,4,21*,4,-6,5
O=S(=O)(NC1CCCC1)c1ccc(S(=O)(=O)N2CCc3ccccc32)cc1,-15,8,-16,22,29*,29*
O=C(Nc1ccc(-n2ccc(C(F)(F)F)n2)cc1)Nc1cccc(Cl)c1,-30,7,-50,18,27*,38*
CCOC(=O)CCc1c(C)c2ccc(OCC(=O)N(CC)CC)c(C)c2oc1=O,-6,2,-15,-2,36*,6
Cc1cccc(OCc2nc(-c3ccc(-n4cccc4)cc3)no2)c1,3,1,18*,1,-28,1
